Measured values as given in paper PMC10651775 (Blood, 2022).
Where a name gives a salt, the structure may show the parent alone. Read-outs that look alike come from different tables or passages of the source.

What was measured:
patients with R/R ATL = format: in vivo, human
Method in brief: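 Adults with R/R ATL (acute, lymphoma or unfavourable chronic type) took oral test compound (EZH1/EZH2 inhibitor) 200 mg once daily, fasting, in continuous 28-day cycles until progression or unacceptable toxicity; 50 mg if on strong CYP3A plus P-gp inhibitors. An independent committee assessed response at week 4, then every 8 weeks, then every 12 weeks after week 48, using modified ATL criteria without the ≥4-week persistence requirement.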

H3K27 trimethylation = details: compared with the EZH2-selective inhibitor tazemetostat; cited from earlier work
[1] = IEAC best response, ATL subtype Acute, N=16
[2] = IEAC best response, ATL subtype Lymphoma, N=6
[3] = IEAC best response, ATL subtype Unfavorable chronic, N=3
[4] = IEAC best response, All patients, N=25
[5] = IEAC best response, Disease site Nodal or extranodal lesions, N=20
[6] = IEAC best response, Disease site Peripheral blood, N=9
[7] = IEAC best response, Disease site Skin lesions, N=7
[8] = IEAC best response, Disease status Recurrent, N=6
[9] = IEAC best response, Disease status Refractory, N=11
[10] = IEAC best response, Disease status Relapsed, N=8
[11] = IEAC best response, Prior lenalidomide treatment No, N=17
[12] = IEAC best response, Prior lenalidomide treatment Yes, N=8
[13] = IEAC best response, Prior mogamulizumab treatment No, N=1
[14] = IEAC best response, Prior mogamulizumab treatment Yes, N=24

In the case of `Cc1cc(C)c(CNC(=O)c2cc(Cl)c3c(c2C)O[C@@](C)([C@H]2CC[C@H](N(C)C)CC2)O3)c(=O)[nH]1` [valemetostat, Valemetostat tosylate], the “ORR in nodal or extranodal lesions” value (patients with R/R ATL; IEAC) is reported as 50%, the CR (patients with R/R ATL; [1]) is reported as 5 (31.3) n (%) and the CRu (patients with R/R ATL; [1]) is reported as 0 n (%). The ORR (patients with R/R ATL; [1]) was 10 (62.5) n (%), the PD (patients with R/R ATL; [1]) was 2 (12.5) n (%) and the PR (patients with R/R ATL; [1]) was 5 (31.3) n (%). For the same compound, the CR (patients with R/R ATL; [2]) was 0 n (%), the CRu (patients with R/R ATL; [2]) was 0 n (%) and the ORR (patients with R/R ATL; [2]) was 1 (16.7) n (%). For the same compound, the PD (patients with R/R ATL; [2]) was 0 n (%), the PR (patients with R/R ATL; [2]) was 1 (16.7) n (%) and the CR (patients with R/R ATL; [3]) was 0 n (%). For the same compound, the CRu (patients with R/R ATL; [3]) was 0 n (%), the ORR (patients with R/R ATL; [3]) was 1 (33.3) n (%) and the PD (patients with R/R ATL; [3]) was 1 (33.3) n (%). For the same compound, the PR (patients with R/R ATL; [3]) was 1 (33.3) n (%), the CR (patients with R/R ATL; [4]) was 5 (20.0) n (%) and the CRu (patients with R/R ATL; [4]) was 0 n (%). For the same compound, the ORR (patients with R/R ATL; [4]) was 12 (48.0) n (%), the PD (patients with R/R ATL; [4]) was 3 (12.0) n (%) and the PR (patients with R/R ATL; [4]) was 7 (28.0) n (%). The CR (patients with R/R ATL; [5]) was 6 (30.0) n (%), the CRu (patients with R/R ATL; [5]) was 2 (10.0) n (%) and the ORR (patients with R/R ATL; [5]) was 10 (50.0) n (%). For the same compound, the PD (patients with R/R ATL; [5]) was 3 (15.0) n (%), the PR (patients with R/R ATL; [5]) was 2 (10.0) n (%) and the CR (patients with R/R ATL; [6]) was 2 (22.2) n (%). The ORR (patients with R/R ATL; [6]) was 8 (88.9) n (%), the PD (patients with R/R ATL; [6]) was 0 n (%) and the PR (patients with R/R ATL; [6]) was 6 (66.7) n (%). The CR (patients with R/R ATL; [7]) was 1 (14.3) n (%), the PD (patients with R/R ATL; [7]) was 0 n (%) and the PR (patients with R/R ATL; [7]) was 2 (28.6) n (%). The CR (patients with R/R ATL; [8]) was 1 (16.7) n (%), the CRu (patients with R/R ATL; [8]) was 0 n (%) and the ORR (patients with R/R ATL; [8]) was 4 (66.7) n (%). For the same compound, the PD (patients with R/R ATL; [8]) was 0 n (%), the PR (patients with R/R ATL; [8]) was 3 (50.0) n (%) and the CR (patients with R/R ATL; [9]) was 3 (27.3) n (%). The CRu (patients with R/R ATL; [9]) was 0 n (%), the ORR (patients with R/R ATL; [9]) was 5 (45.5) n (%) and the PD (patients with R/R ATL; [9]) was 2 (18.2) n (%). The PR (patients with R/R ATL; [9]) was 2 (18.2) n (%), the CR (patients with R/R ATL; [10]) was 1 (12.5) n (%) and the CRu (patients with R/R ATL; [10]) was 0 n (%). The ORR (patients with R/R ATL; [10]) was 3 (37.5) n (%), the PD (patients with R/R ATL; [10]) was 1 (12.5) n (%) and the PR (patients with R/R ATL; [10]) was 2 (25.0) n (%). The CR (patients with R/R ATL; [11]) was 5 (29.4) n (%), the CRu (patients with R/R ATL; [11]) was 0 n (%) and the ORR (patients with R/R ATL; [11]) was 8 (47.1) n (%). The PD (patients with R/R ATL; [11]) was 2 (11.8) n (%), the PR (patients with R/R ATL; [11]) was 3 (17.6) n (%) and the CR (patients with R/R ATL; [12]) was 0 n (%). The CRu (patients with R/R ATL; [12]) was 0 n (%), the ORR (patients with R/R ATL; [12]) was 4 (50.0) n (%) and the PD (patients with R/R ATL; [12]) was 1 (12.5) n (%). For the same compound, the PR (patients with R/R ATL; [12]) was 4 (50.0) n (%), the CR (patients with R/R ATL; [13]) was 1 (100.0) n (%) and the CRu (patients with R/R ATL; [13]) was 0 n (%). For the same compound, the ORR (patients with R/R ATL; [13]) was 1 (100.0) n (%), the PD (patients with R/R ATL; [13]) was 0 n (%) and the PR (patients with R/R ATL; [13]) was 0 n (%). For the same compound, the CR (patients with R/R ATL; [14]) was 4 (16.7) n (%), the CRu (patients with R/R ATL; [14]) was 0 n (%) and the ORR (patients with R/R ATL; [14]) was 11 (45.8) n (%). The PD (patients with R/R ATL; [14]) was 3 (12.5) n (%), the PR (patients with R/R ATL; [14]) was 7 (29.2) n (%) and the “median TTR (time to response)” value (patients with R/R ATL; IEAC-assessed, range 1.0-5.6 months) was 1.4 months. It also gave an ORR by subtype (patients with R/R ATL; IEAC, acute (10/16)) of 62.5%, a CR rate (patients with R/R ATL; IEAC, all patients (5/25)) of 20.0% and a PR rate (patients with R/R ATL; IEAC, all patients (7/25)) of 28.0%. For the same compound, the “TCR (tumor control rate)” value (patients with R/R ATL; IEAC, best response CR, CRu, PR or SD, 95% CI 68.8-97.5) was 88.0%, the ORR by subtype (patients with R/R ATL; IEAC, lymphoma (1/6)) was 16.7% and the ORR (patients with R/R ATL; IEAC, patients pretreated with mogamulizumab (11/24), 90% CI 28.2-64.2) was 45.8%. For the same compound, the ORR (patients with R/R ATL; IEAC, patients refractory to mogamulizumab-containing therapies (3/6)) was 50.0%, the ORR (patients with R/R ATL; IEAC, patients with prior lenalidomide treatment (4/8), 90% CI 15.7-84.3) was 50% and the “ORR by disease status” value (patients with R/R ATL; IEAC, recurrent (4/6)) was 66.7%. For the same compound, the “ORR by disease status” value (patients with R/R ATL; IEAC, refractory disease (5/11)) was 45.5%, the “ORR by disease status” value (patients with R/R ATL; IEAC, relapsed (3/8)) was 37.5% and the ORR by subtype (patients with R/R ATL; IEAC, unfavorable chronic (1/3)) was 33.3%. The “centrally reviewed IEAC-assessed ORR” value (patients with R/R ATL; all patients (12/25), 90% CI 30.5-65.9) was 48.0%, the “responders with an ongoing response” value (patients with R/R ATL; at data cutoff (6/12)) was 50% and the “patients who achieved SD able to receive valemetostat for ≥6 months” value (patients with R/R ATL; following treatment initiation) was 4 of 10. For the same compound, the “median PFS” value (patients with R/R ATL; immature, 95% CI 3.0 months to not estimable) was 7.4 months, the “median OS” value (patients with R/R ATL; immature, 95% CI 6.5-16.4 months) was 16.4 months and the “responses converted from PR to CR” value (patients with R/R ATL; in vivo) was 2 patients. For the same compound, the H3K27 trimethylation (H3K27 trimethylation) was “strongly reduced H3K27 trimethylation”.
